Assay outcomes (PubChem)
T cruzi growth-1 = inhibitors of T. cruzi proliferation. T. cruzi beta-gal in NIH3T3, GalScreen luminescence, 90 h. inhibition, % at 8.34 µM. actives 5.9% (n = 77,000);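 active means mean inhibition above about 93%, with at least 55% of replicates each passing it, limit read from the data, passing the limit was not always enough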
IDH1 R132H inh = IDH1 R132H (human) inhibition. inhibition, % at 10 µM. IDH1 R132H reductase, diaphorase/resazurin fluorescence, 60 min. O75874. actives 0.18% (n = 70,000); in the data active means inhibition above about 34%;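 further: 0% = DMSO and 100% = no enzyme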
KDM4C inh = blocks human GASC-1 (KDM4C) demethylase activity. inhibition, % at 12.5 µM. GST-KDM4C 2-372, H3K9me3 peptide, LANCE TR-FRET. actives 0.15% (n = 96,000). Q9H3R0;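 active means mean replicate inhibition above about 25%, with at least 55% of replicates also reaching it, limit read from the data, passing the limit was not always enough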
Target sequence (Q9H3R0 2-372 limits assumed): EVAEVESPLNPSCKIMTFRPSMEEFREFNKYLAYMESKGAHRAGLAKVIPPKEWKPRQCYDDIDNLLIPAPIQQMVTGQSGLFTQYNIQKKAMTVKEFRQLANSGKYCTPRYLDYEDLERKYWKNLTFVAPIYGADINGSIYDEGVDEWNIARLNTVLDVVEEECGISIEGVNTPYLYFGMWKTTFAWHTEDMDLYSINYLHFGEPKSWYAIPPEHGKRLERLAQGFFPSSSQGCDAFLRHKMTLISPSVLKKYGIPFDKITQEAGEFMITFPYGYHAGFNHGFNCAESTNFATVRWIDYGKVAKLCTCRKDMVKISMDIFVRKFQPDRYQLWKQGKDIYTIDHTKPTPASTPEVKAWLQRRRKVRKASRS
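Compound: one test concentration per compound; Material: GST-GASC-1 enzyme fragment 2-372; Amount: GASC-1 enzyme at 10 nM final in reaction; Also added: H3K9me3 peptide substrate, Fe(II), 2-oxoglutarate; Technique: LANCE TR-FRET; Times: 30 min demethylation and 1 h detection at room temperature.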
T cruzi growth-2 = Trypanosoma cruzi proliferation inhibition. shares compounds with T cruzi growth-1. T. cruzi beta-gal in NIH3T3, GalScreen luminescence, 90 h. inhibition, % at 8.35 µM. actives 72% (n = 5,600). AID 651739;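 active means mean replicate inhibition above about 95% and at least 55% of replicates individually reaching it, limit read from the data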
T cruzi growth-3 = blocks T. cruzi growth in NIH3T3 host cells | shares compounds with T cruzi growth-1 | T. cruzi beta-gal in NIH3T3, GalScreen luminescence, 90 h | inhibition, % at 2.09 µM | actives 21% (n = 5,600);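 active means mean inhibition above about 95%, with at least 55% of replicates also reaching it, limit read from the data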;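 further: plate controls were neutral control median for no effect and positive control median for full effect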
NIH3T3 tox = NIH/3T3 (mouse) viability loss. NIH/3T3 viability, CellTiter-Glo ATP luminescence, 90 h. actives 14% (n = 5,600). shares compounds with T cruzi growth-1. cytotoxicity (signal decrease), % at 8.35 µM. AID 651742;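 active means mean signal decrease across replicates above about 35% based on untreated-well scatter, with enough replicates individually passing, limit read from the data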;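 further: 0% = median of neutral control wells and 100% = median of positive control wells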
3T3 cytotox 2 = cytotoxicity in mouse NIH/3T3 fibroblasts; inhibition, % at 24.9 µM; NIH/3T3 viability, CellTiter-Glo ATP luminescence, 90 h; shares compounds with T cruzi growth-1; actives 56% (n = 5,600);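 active means mean loss of cell viability signal at or above a set limit, and enough replicates individually reaching it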;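 further: 0% = median of neutral control wells and 100% = median of positive control wells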
Starred values were filed as active, the others as inactive; · = no result shown. The full list was thinned out, with hits kept by preference.

SMILES	T cruzi growth-1	IDH1 R132H inh	KDM4C inh	T cruzi growth-2	T cruzi growth-3	NIH3T3 tox	3T3 cytotox 2
C[C@@H]1CN([C@@H](C)CO)S(=O)(=O)c2ccc(C#C[C@@H](C)O)cc2O[C@H]1CN(C)Cc1cccnc1	36	·	·	·	·	·	·
C[C@H](CO)N1C[C@H](C)[C@@H](CN(C)C(=O)NC2CCCCC2)Oc2ccc(NC(=O)Cn3cnnn3)cc2C1=O	79	-1	0	·	·	·	·
CN1C(=O)c2cc(NC(=O)c3ccc(F)c(F)c3)ccc2OC[C@@H]2O[C@@H](CC(=O)N[C@H]3CCN(Cc4ccccc4)C3)CC[C@@H]21	101*	·	-1	106*	68	3	10
C[C@H](CO)N1C[C@H](C)[C@H](CN(C)Cc2ccc3c(c2)OCO3)OCCCC[C@H](C)Oc2ccc(NC(=O)Nc3cccc4ccccc34)cc2C1=O	107*	·	-3	104*	97*	23	45*
CN(C)C(=O)c1ccc(-c2ccc([C@@H]3[C@H]4CN(C(=O)C5CCC5)CCCCN4[C@H]3CO)cc2)cc1	101*	·	·	95*	44	33	38*
OC[C@@H]1[C@@H](c2ccc(C#CC3CC3)cc2)[C@@H]2CN(CCC(F)(F)F)CCCCN12	83	·	·	·	·	·	·
CCCC#Cc1cnc2c(c1)C(=O)N([C@@H](C)CO)C[C@H](C)[C@H](CN(C)C(=O)Cc1ccncc1)O2	-7	0	2	·	·	·	·
C[C@H](CO)N1C[C@H](C)[C@H](CN(C)Cc2ccncc2)Oc2cc(C3=CCCCC3)ccc2S1(=O)=O	116*	2	0	98*	84	58*	83*
Cc1[nH]c2ccccc2c1C(=O)CSc1nncn1C	·	-1	·	·	·	·	·
CO[C@@H]1CN(C)C(=O)c2cc(NC(=O)Nc3ccccc3)ccc2OC[C@@H](C)N(C(C)=O)C[C@@H]1C	-156	0	4	·	·	·	·
N#Cc1cccc(-c2ccc([C@@H]3[C@H]4CN(C(=O)Nc5ccc(F)cc5)CCCCN4[C@H]3CO)cc2)c1	84	·	0	·	·	·	·
C[C@@H]1CN([C@@H](C)CO)C(=O)CCCn2cc(nn2)CO[C@H]1CN(C)S(=O)(=O)c1ccccc1C#N	·	·	0	·	·	·	·
C[C@@H]1CN([C@@H](C)CO)C(=O)c2cc(NC(=O)Cc3ccccc3)ccc2O[C@@H]1CN(C)Cc1ccc(Cl)c(Cl)c1	105*	-4	0	98*	16	28	96*
COc1ccc(NC(=O)N2CCCCN3[C@@H](CO)[C@H](c4ccc(C#Cc5ccccn5)cc4)[C@@H]3C2)cc1	103*	·	0	110*	109*	-24	-7
CNC[C@H]1Oc2cc(C#CC(C)C)ccc2S(=O)(=O)N([C@@H](C)CO)C[C@@H]1C	-1	0	1	·	·	·	·
CNC(=O)C[C@@H]1CC[C@@H]2[C@H](COc3ccc(NC(=O)c4ccccc4F)cc3C(=O)N2C)O1	3	·	3	·	·	·	·
Cc1noc(C)c1S(=O)(=O)N(C)C[C@H]1Oc2ccc(NC(=O)Cn3cnnn3)cc2CC(=O)N([C@H](C)CO)C[C@@H]1C	32	0	1	·	·	·	·
CC(C)CC#Cc1ccc2c(c1)O[C@H](CN(C)C(=O)c1ccccc1)[C@H](C)CN([C@H](C)CO)S2(=O)=O	·	-1	-4	·	·	·	·
CSCCC(NC=O)C(=O)NC(Cc1ccccc1)C(=O)O (configuration not stated)	·	0	·	·	·	·	·
O=C(N[C@@H]1CC[C@@H](CCNS(=O)(=O)c2ccc(F)cc2)O[C@H]1CO)c1ccccn1	-60	0	0	·	·	·	·
O=C(c1ccc2c(c1)OCO2)N1CC[C@H]2[C@H](CO)Nc3ccc(-c4ccccc4)cc3[C@H]21	85	·	-1	·	·	·	·
Cc1cccc(-c2ccc([C@H]3[C@@H](CO)N4CCCCN(C(=O)c5ccc6c(c5)OCO6)C[C@H]34)cc2)c1	120*	·	-2	98*	105*	44*	107*
O=C(C[C@@H]1C[C@H]2c3cc(NC(=O)Cc4ccncc4)ccc3O[C@H]2[C@@H](CO)O1)NCc1cccnc1	7	0	3	·	·	·	·
C[C@H]1CN([C@@H](C)CO)S(=O)(=O)c2ccc(C3=CCCC3)cc2O[C@@H]1CN(C)C(=O)Cc1ccncc1	93	·	1	·	·	·	·
C[C@@H]1CCCCO[C@@H](CN(C)Cc2ccc(C(F)(F)F)cc2)[C@@H](C)CN([C@@H](C)CO)C(=O)c2cc(NC(=O)Nc3ccc(F)cc3)ccc2O1	108*	-4	-2	98*	107*	-3	9
